For ten compounds, Activity, Efficacy and EC50 results are on record in ChEMBL document CHEMBL3046392, “Antifungal activities of N-arylbenzenesulfonamides against phytopathogens and control efficacy on wheat leaf rust and cabbage club root diseases” (Biosci Biotechnol Biochem, 2002).

Each structure is given as a SMILES string. ≈ marks a conversion by molar mass, not a printed value.

Type in all cases: functional
The subject of assay [1] is Plasmodiophora brassicae. As to the kind of experiment: Antifungal activity against Plasmodiophora brassicae in cabbage seedlings transplanted after soil infestation with fungus followed by compound application to soil assessed as cabbage club root disease control efficacy at 500 ug/ml measured after 35 days post fungal inoculation. In outline: (§1)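 Soil was inoculated with P. brassicae spore suspension (2×10⁶ spores/ml), then cabbage seedlings were transplanted. 10 ml of each compound solution was applied to assess disease suppression. Disease severity was assessed 35 days after inoculation, with control value calculated relative to untreated plants.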

Assay [2] deals with Plasmodiophora brassicae. As to the kind of experiment: Antifungal activity against Plasmodiophora brassicae in cabbage seedlings transplanted after soil infestation with fungus followed by compound application to soil assessed as cabbage club root disease control efficacy at 167 ug/ml measured after 35 days post fungal inoculation. The procedure, abridged: as §1
Assay [3] relates to Plasmodiophora brassicae. As to the kind of experiment: Antifungal activity against Plasmodiophora brassicae in cabbage seedlings transplanted after soil infestation with fungus followed by compound application to soil assessed as cabbage club root disease control efficacy at 56 ug/ml measured after 35 days post fungal inoculation. In outline: as §1
In assay [4] the test system is Plasmodiophora brassicae. As to the kind of experiment: Antifungal activity against Plasmodiophora brassicae in cabbage seedlings transplanted after soil infestation with fungus followed by compound application to soil assessed as cabbage club root disease control efficacy at 19 ug/ml measured after 35 days post fungal inoculation. The procedure, abridged: as §1
The subject of assay [5] is Rhizoctonia solani. As to the kind of experiment: Antifungal activity against Rhizoctonia solani assessed as mycelial growth inhibition after 2 to 6 days. The following applies: read-out: ED50 (the source's name). The procedure, abridged:
(§2)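 Serially diluted compound was mixed into 1/5-strength PDA plates at […]. A 5-mm agar plug of each fungus was placed at the plate centre, with three replicate plates per concentration per fungus. Plates were incubated at 25 °C for 2–6 days, radial growth was measured, and ED₅₀ for mycelial growth inhibition was derived by probit analysis.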

The subject of assay [6] is Globisporangium ultimum. As to the kind of experiment: Antifungal activity against Pythium ultimum assessed as mycelial growth inhibition after 2 to 6 days. The following applies: read-out: ED50 (the source's name). The procedure, abridged: as §2
The subject of assay [7] is Botrytis cinerea. As to the kind of experiment: Antifungal activity against Botryotinia fuckeliana assessed as mycelial growth inhibition after 2 to 6 days. Conditions: read-out: ED50 (the source's name). The procedure, abridged: as §2
Assay [8] deals with Phytophthora capsici. As to the kind of experiment: Antifungal activity against Phytophthora capsici assessed as mycelial growth inhibition after 2 to 6 days. Conditions: read-out: ED50 (the source's name). The procedure, abridged: as §2
The test system of assay [9] is Botrytis cinerea. As to the kind of experiment: Antifungal activity against Botryotinia fuckeliana infected compound pre-treated tomato seedlings at second-leaf stage assessed as tomato gray mould disease control values at 50 ug/ml measured after 3 to 4 days post fungal inoculation. In outline:
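Greenhouse-grown potted tomato seedlings at second-leaf stage were sprayed with compound in water+methanol (95+5) with Tween 20 (250 mg/l), left 24 h, then spray-inoculated with B. cinerea spore suspension. Plants were kept in the dark at 25 °C, 100% RH. Severity was scored after 3–4 days, and control value = 100 × (untreated − treated severity)/untreated severity.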

Assay [10] deals with Corticium. As to the kind of experiment: Antifungal activity against Corticium sasaki Matsu infected compound pre-treated rice seedlings at third-leaf stage assessed as rice sheath blight disease control values at 50 ug/ml measured after 4 days post fungal inoculation. In outline:
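Rice seedlings at third-leaf stage were sprayed with compound in water+methanol (95+5) plus Tween 20 (250 mg/l) and left 24 h. They were inoculated with 7-day-old wheat–rice bran cultures of C. sasaki and held 4 days dark at 25 °C, 100% RH, then 4 days in a growth chamber (25 °C, 100% RH, 12 h light). Control value was calculated from disease severity relative to untreated plants.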

In assay [11] the test system is Blumeria hordei. As to the kind of experiment: Antifungal activity against Blumeria graminis f. sp. hordei infected compound pre-treated barley seedlings at first-leaf stage assessed as barley powdery mildew disease control values at 50 ug/ml measured after 7 days post fungal inoculation. In outline:
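Pot-grown barley seedlings at first-leaf stage were sprayed with compound dissolved in water+methanol (95+5) containing Tween 20 (250 mg/l), left 24 h, then inoculated with the powdery mildew fungus. Control value = 100 × (untreated − treated severity)/untreated severity.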

Assay [12] has as its system Puccinia recondita. As to the kind of experiment: Antifungal activity against Puccinia recondita infected on compound pre-treated wheat seedlings at first-leaf stage assessed as wheat leaf rust disease control values at 50 ug/ml measured after 7 days post fungal inoculation. In outline: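 First-leaf wheat seedlings were sprayed with compound in water+methanol (95+5) with Tween 20 (250 mg/l) and left 24 h. They were sprayed with P. recondita spores (0.67 g/l, Tween 20 250 mg/l) and kept 1 day in a moist chamber at 20 °C, then moved to an incubation room. Infected leaf area was rated 7 days post-inoculation and converted to a control value relative to untreated plants.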

Assay [13] has as its system Pyricularia grisea. As to the kind of experiment: Antifungal activity against Magnaporthe grisea infected on compound pre-treated rice seedlings at second-leaf stage assessed as rice blast disease control values at 50 ug/ml measured after 5 days post fungal inoculation. The procedure, abridged: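 Rice seedlings grown in greenhouse pots at 25±5 °C, sprayed with compound in water+methanol (95+5) containing Tween 20 (250 mg/l) as wetting agent, left 24 h, then inoculated with M. grisea. Disease severity read as percentage infected leaf area 5 days after inoculation. Control value (%) = 100 × (untreated severity − treated severity)/untreated severity.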

The subject of assay [14] is Phytophthora capsici. As to the kind of experiment: Antifungal activity against Phytophthora capsici infected on compound pre-treated tomato seedlings at second-leaf stage assessed as tomato late blight disease control values at 50 ug/ml measured after 3 to 4 days post fungal inoculation.

On to `O=[N+]([O-])c1ccc(NS(=O)(=O)c2ccc(Cl)c(C(F)(F)F)c2)c(Cl)c1` [FLUSULFAMIDE], for which, in [1], the Activity was 62%. In addition, the Efficacy amounted to 42% in [2], 17% in [3] and 0% in assay [4].

Consider `O=[N+]([O-])c1cccc(S(=O)(=O)Nc2ccc([N+](=O)[O-])cc2Cl)c1`, for which the EC50 was 34.8 µg/mL (≈ 97.3 µM) in [5], 7.2 µg/mL (≈ 20.1 µM) in [6], 63.6 µg/mL (≈ 178 µM) in [7] and 7 µg/mL (≈ 19.6 µM) in assay [8].

As to `O=[N+]([O-])c1cccc(S(=O)(=O)Nc2ccc([N+](=O)[O-])cc2C(F)(F)F)c1`, the results for the EC50 in [5], in assay [6] and in assay [8] were 26.2 µg/mL (≈ 67 µM), 155 µg/mL (≈ 397 µM) and 233 µg/mL (≈ 595 µM), respectively.

As for `O=[N+]([O-])c1cccc(S(=O)(=O)Nc2ccc(F)c(C(F)(F)F)c2)c1`, the EC50 in assay [5] turned out to be 6 µg/mL (≈ 16.5 µM); in assay [6], 10.1 µg/mL (≈ 27.7 µM); in [7], 3.5 µg/mL (≈ 9.61 µM); in [8] it was 60.8 µg/mL (≈ 167 µM).

Turning to `O=S(=O)(Nc1ccc(F)c(C(F)(F)F)c1)c1ccccc1`, the EC50 in [5] was determined as 16.8 µg/mL (≈ 52.6 µM); in assay [6], 13.5 µg/mL (≈ 42.3 µM); in assay [7] it was 10.7 µg/mL (≈ 33.5 µM); in assay [8], 5.6 µg/mL (≈ 17.5 µM).

`O=[N+]([O-])c1ccc(NS(=O)(=O)c2ccccc2)c(Cl)c1`: the Activity in assay [9] was found to be 0%; in assay [10] it was 0%; in assay [11], 2%; in assay [12], 9%; in assay [13] it was 3%; in assay [14] it was 0%. For the same compound, the EC50 in assay [5] came to 14.4 µg/mL (≈ 46 µM); in [6], 5.4 µg/mL (≈ 17.3 µM); in assay [7], 28 µg/mL (≈ 89.5 µM); in assay [8], 9 µg/mL (≈ 28.8 µM). Further, the Efficacy in assay [1] amounted to 95%; in [2] it was 82%; in assay [3], 83%; in assay [4] it was 17%.

Regarding `O=[N+]([O-])c1ccc(NS(=O)(=O)c2ccccc2)c(C(F)(F)F)c1`, the EC50 worked out at 28.5 µg/mL (≈ 82.3 µM) in [5], 19.3 µg/mL (≈ 55.8 µM) in [6], 33.1 µg/mL (≈ 95.6 µM) in assay [7] and 18.5 µg/mL (≈ 53.4 µM) in [8].

On to `O=[N+]([O-])c1ccc(NS(=O)(=O)c2ccccc2)cc1`, for which the EC50 amounted to 42.3 µg/mL (≈ 152 µM) in assay [5], 6.9 µg/mL (≈ 24.8 µM) in assay [6], 65.7 µg/mL (≈ 236 µM) in [7] and 10.3 µg/mL (≈ 37 µM) in assay [8].

`O=S(=O)(Nc1ccccc1)c1ccccc1` [PHENYL(PHENYLSULFONYL)AMINE]: the EC50 in [5] is 68.9 µg/mL (≈ 295 µM); in assay [6] it was 75.4 µg/mL (≈ 323 µM); in [7], 239 µg/mL (≈ 1030 µM); in assay [8], 66.6 µg/mL (≈ 285 µM).

Regarding `O=S(=O)(Nc1ccc(C(F)(F)F)cc1)c1ccccc1`, the Activity in assay [9], in [10], in [11], in [12], in assay [13] and in [14] was 0% in each case. For the same compound, the EC50 amounted to 24.1 µg/mL (≈ 80 µM) in [5], 11.7 µg/mL (≈ 38.8 µM) in assay [6], 14.8 µg/mL (≈ 49.1 µM) in assay [7] and 14.6 µg/mL (≈ 48.5 µM) in assay [8]. In addition, the Efficacy in assay [1], in assay [2], in [3] and in assay [4] was 0% in each case.
